Screens as filed in PubChem.
A selection: hits, their analogues and other compounds. The true share with any hit is near 1.3%.
RAD54 branch – inhibitors of human RAD54 branch migration, primary screen, biochemical, fluorescence, single point; DNA repair and recombination protein RAD54-like (Homo sapiens), Q92698; RAD54 Holliday junction branch migration, FAM/BHQ fluorescence; inhibition, % at 10.4 µM; 0.14% of 360,000 active;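 active = mean normalized replicate activity at least 40 and at least half of replicates scoring 40 or more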;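 note: inhibitors cause a drop in the FAM fluorescence signal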
Target sequence (Q92698 whole entry, looked up): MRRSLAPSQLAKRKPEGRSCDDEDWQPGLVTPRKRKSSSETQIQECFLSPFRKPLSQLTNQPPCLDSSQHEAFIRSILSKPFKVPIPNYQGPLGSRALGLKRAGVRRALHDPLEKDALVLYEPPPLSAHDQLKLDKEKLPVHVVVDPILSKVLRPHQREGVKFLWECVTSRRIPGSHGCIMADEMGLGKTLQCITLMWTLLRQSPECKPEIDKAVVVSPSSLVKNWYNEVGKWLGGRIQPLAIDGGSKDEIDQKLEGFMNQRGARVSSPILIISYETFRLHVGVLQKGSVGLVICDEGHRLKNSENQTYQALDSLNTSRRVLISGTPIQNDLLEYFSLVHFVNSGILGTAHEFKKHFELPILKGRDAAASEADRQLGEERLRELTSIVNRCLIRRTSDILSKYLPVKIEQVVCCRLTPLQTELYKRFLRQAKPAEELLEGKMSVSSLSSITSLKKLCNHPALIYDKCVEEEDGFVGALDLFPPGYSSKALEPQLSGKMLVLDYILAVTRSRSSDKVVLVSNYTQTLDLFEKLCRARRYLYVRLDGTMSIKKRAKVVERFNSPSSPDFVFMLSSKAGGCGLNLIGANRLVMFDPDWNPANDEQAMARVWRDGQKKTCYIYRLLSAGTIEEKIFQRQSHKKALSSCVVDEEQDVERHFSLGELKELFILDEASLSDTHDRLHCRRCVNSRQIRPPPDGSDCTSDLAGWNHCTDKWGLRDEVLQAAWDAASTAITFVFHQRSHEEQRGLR
Xi reactivation – activators of inactive X chromosome reactivation, primary screen, imaging, XiGFP fibroblasts, GFP high-content imaging, set 2 | XiGFP mouse fibroblasts, % GFP-positive cells imaging, 3 d; cells co-treated with 5-aza-dC sensitizer; scaled so ellipticine positive control = 100% | activation, % at 7.58 µM | 0.055% of 360,000 active;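 active = mean normalized replicate activation at least 10% and every replicate at or above 10%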
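Assay system: SV40-immortalized XiGFP fibroblast cells, line 68-5-11; buffer or medium: DMEM plus 5-aza-dC sensitizer; compound: one concentration, pinned; timing: compounds 3 days, fix/stain 15 min at room temperature; benchmarks: positive control ellipticine, 6 µM final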
CASP6 VEID inh – human caspase-6 inhibitors, primary screen, biochemical, VEID-R110 fluorescence, single point, set 2; inhibition, % at 12.5 µM; purified caspase-6, Z-VEID-R110 cleavage fluorescence; AID 686996, 2013; P55212; 0.53% of 350,000 active;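 active = mean inhibition across replicates at least about 35%, with every replicate also reaching that limit, limit read from the data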
AF4-AF9 inh – inhibitors of AF4 peptide binding to AF9, primary screen, biochemical, AlphaScreen, biotin-AF4 peptide, FLAG-AF9, single point | AID 651704, 2012 | 0.47% of 350,000 active | inhibition, % at 10 µM;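 active = every replicate reaching a set inhibition limit, whatever the replicate mean, cut at about 25% in these data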
S100A4 MyoIIA – inhibitors of S100A4-myosin IIA peptide binding, primary screen, biochemical, fluorescence polarization, TAMRA-MyoIIA peptide | Protein S100-A4 (Homo sapiens), P26447 | inhibition, % at 10.7 µM | 0.14% of 360,000 active;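 active = mean inhibition of at least 70% across replicates, with every replicate also reaching that level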
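Material: human S100A4 monomer with TAMRA-labelled myosin IIA peptide; buffer or medium: HEPES pH 7.2 with CaCl2, KCl, NaCl, DTT, Triton; compound dosing: one concentration per compound; schedule: 5 min incubation before reading; benchmarks: neutral control DMSO, positive control TFP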
RAD52 anneal inh – RAD52 DNA annealing inhibitors, primary screen, biochemical, FRET, single point, set 2; DNA repair protein RAD52 homolog (Homo sapiens), P43351; recombinant RAD52 DNA annealing, FRET fluorescence; inhibition, % at 18.7 µM; 0.46% of 360,000 active; AID 651710, 2012;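 active = every replicate showing at least 50% inhibition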
Hits are given with their value; 0 = inactive; ? = inconclusive; - = no result shown.

SMILES	RAD54 branch	Xi reactivation	CASP6 VEID inh	AF4-AF9 inh	S100A4 MyoIIA	RAD52 anneal inh
C[C@H]1CN([C@@H](C)CO)C(=O)c2cc(N(C)C)ccc2O[C@H]1CN(C)Cc1ccc(Oc2ccccc2)cc1	0	0	0	44.6	0	0
C[C@@H]1CCCCO[C@@H](CN(C)Cc2ccc(Cl)c(Cl)c2)[C@@H](C)CN([C@H](C)CO)C(=O)c2cc(N(C)C)ccc2O1	0	0	0	48	0	0
OCc1ccc(O)c2ncccc12	0	-	-	-	-	-
O=C(c1ccc(F)cc1)N1C[C@@H]2N[C@H](C1)C2c1ccc(/C=C/c2ccccc2)cc1 (stereo not given in full)	-	0	0	?	0	65.1
O=C1C(=Cc2ccco2)CCCC1=Cc1ccco1	0	0	72	0	0	0
CCC(=O)N[C@@H]1CC[C@H](CCNC(=O)Nc2ccc(C(F)(F)F)cc2)O[C@H]1CO	0	0	0	0	92.3	0
COc1ccc(OC)c(NC(=O)Nc2nc(C(N)CCc3ccccc3)cs2)c1 (stereo not given)	0	0	0	28.0	0	0
COc1ccc2nc(-c3ccco3)c(-c3ccco3)nc2c1	0	-	47.1	0	0	0
O=C(C[C@@H]1CC[C@@H](NC(=O)Cc2cccnc2)[C@H](CO)O1)Nc1ccc(-c2ccccc2)cc1	0	0	0	0	127.1	0
CN(C)c1ccc2nc3ccc(=O)cc-3sc2c1	0	0	0	66.5	0	0
C[C@@H]1CCCCO[C@@H](CN(C)CC2CC2)[C@@H](C)CN([C@H](C)CO)C(=O)c2cc(NC(=O)Nc3ccccc3)ccc2O1	0	0	0	0	0	0
O=C(CCN1CCCCC1)NCC[C@@H]1CC[C@@H](NC(=O)C2CCCCC2)[C@H](CO)O1	-	0	0	0	0	0
COc1ccc(/C=C/c2ccc3ccccc3[n+]2C)cc1OC	0	-	-	-	-	-
COCC(=O)OC1CCn2c1nc1c2C(=O)C(C)=C(NC(C)=O)C1=O (stereo not given)	-	0	99	0	0	0
O=C(NCCCO)c1ccc2nc(-c3ccco3)c(-c3ccco3)nc2c1	-	0	55	0	0	0
O=C(NN1C(=O)/C(=C/C=C/c2ccco2)SC1=S)c1ccccc1O	0	0	92	0	0	0
Cc1nnc(NC(=O)CSc2nnc(CCNC(=O)c3ccccc3F)n2C)s1	0	0	0	42	0	0
COc1ccc(NS(=O)(=O)c2cc(NC(=O)[C@H](C)NC(N)=O)ccc2N2CCCC2)cc1	0	0	44	0	0	0
COc1ccccc1CCC(=O)Nc1ccc2c(c1)CN(CCCn1cccn1)CC2	0	0	99	0	0	0
C[C@@H]1CN([C@@H](C)CO)C(=O)Cc2cc(NC(=O)c3ccncc3)ccc2O[C@@H]1CN(C)C(=O)Nc1ccc2c(c1)OCO2	0	0	0	0	0	0
CN(C)C(=O)C[C@@H]1C=C[C@H](NC(=O)C2CC2)[C@@H](CO)O1	0	0	0	0	0	0
CO[C@H]1C=CO[C@@]2(C)Oc3c(C)c(O)c4c(O)c(c(C=NN5CCN(C)CC5)c(O)c4c3C2=O)NC(=O)C(C)=CC=C[C@H](C)[C@H](O)[C@@H](C)[C@@H](O)[C@@H](C)[C@H](OC(C)=O)[C@@H]1C	0	0	0	0	0	0
C[C@H]1CN([C@@H](C)CO)S(=O)(=O)c2ccc(C#CC3CC3)cc2O[C@H]1CN(C)C	0	0	0	0	0	0
COc1cc2c(cc1OC)CN(C(=O)[C@@H]1[C@H]3C(=O)O[C@H](c4ccccc4)[C@H](c4ccccc4)N3[C@H](c3ccc(OCCO)cc3)[C@@]13C(=O)Nc1ccc(C#CCNC(N)=O)cc13)CC2	0	-	0	0	0	0
COc1cccc(NC(=O)Nc2ccc3c(c2)C(=O)N(C)C[C@H](OC)[C@H](C)CN(CC2CC2)[C@H](C)CO3)c1	0	0	0	0	0	0
SMILES	RAD54 branch	Xi reactivation	CASP6 VEID inh	AF4-AF9 inh	S100A4 MyoIIA	RAD52 anneal inh
O=C(O)CCCc1ccc2ccc3cccc4ccc1c2c34	0	0	0	0	0	0
COc1ccc(S(=O)(=O)/N=C2/NC(=O)/C(=C\c3ccco3)S2)cc1	-	0	-	-	-	-
COc1ccccc1N1C(=O)S/C(=C\c2ccc(C)s2)C1=O	0	0	0	0	0	0
CN(C)CC(=O)Nc1ccc2c(c1)[C@H]1C[C@H](CC(=O)NCc3ccccn3)O[C@H](CO)[C@H]1O2	0	0	0	0	0	0
O=C(c1cccc(F)c1)N1CC[C@@H]2[C@H](CO)Nc3ccc(-c4ccc(F)cc4)cc3[C@@H]21	0	0	0	0	0	0
Cn1c(SCC(=O)NC2CCCCC2)nnc1-c1ccccn1	0	0	39.4	0	0	0
CN1CCN(C(=O)C[C@@H]2CC[C@@H](NS(=O)(=O)c3cccc(F)c3)[C@@H](CO)O2)CC1	0	0	0	0	0	0
C[C@H]1CN([C@@H](C)CO)C(=O)c2cc(NC(=O)Cc3ccccc3)ccc2O[C@@H]1CN(C)Cc1ccc(C(F)(F)F)cc1	0	0	0	0	0	0
CO[C@H]1CN(C)C(=O)c2ccc(NC(=O)c3ccc(Oc4ccccc4)cc3)cc2OC[C@H](C)NC[C@@H]1C	0	0	0	0	0	51
CO[C@H]1CN(C)C(=O)c2ccc(NC(=O)C3CCCC3)cc2OC[C@@H](C)N(CCC(F)(F)F)C[C@H]1C	0	0	0	28.3	0	0
O=C(O)CC(C(=O)O)N1C(=O)/C(=C/C=C/c2ccco2)SC1=S (stereo not given)	0	0	81	0	0	0
COC(=O)c1cccc(C(=O)N2CCCC(C(=O)c3cccc(OC(C)C)c3)C2)c1 (stereo not given)	0	0	39	0	0	0
CN1CCN(C(=O)C[C@@H]2CC[C@H]3[C@@H](COC[C@H](O)CN3Cc3cccc(F)c3)O2)CC1	0	0	0	0	0	0
COc1ccc2c3c([nH]c2c1)[C@H](CO)N(C(=O)C1CCC1)CC31CN(Cc2cccc(F)c2)C1	-	0	0	0	0	0
COc1ccc(NC(=O)Nc2ccc3c(c2)C(=O)N([C@@H](C)CO)C[C@H](C)[C@H](CN(C)Cc2ccncc2)OCCCC[C@H](C)O3)cc1	0	0	0	0	0	0
C[C@@H]1CCCCO[C@@H](CN(C)Cc2ccncc2)[C@@H](C)CN([C@H](C)CO)C(=O)c2cc(NS(C)(=O)=O)ccc2O1	-	0	-	-	-	-
Cc1ccccc1N1Cc2ccccc2C1=O	0	0	0	0	0	0
CN(C)CC#Cc1ccc([C@@H]2[C@H]3CN(C(=O)CN(C)C)CCCCN3[C@H]2CO)cc1	0	0	0	0	0	61.9
